Consider 1 compound from paper PMC10233671 (ACS Omega, 2023).

≈ marks a conversion by molar mass, not a printed value.

The conditions of data set [1]: cited from earlier work.
Data set [2] addresses mitochondrial complex I (Bos taurus, UniProt P03887+P17694+P42026). The data set is described as follows: Bos taurus complex I activity assay. It is filed as biochemical. The settings on record: 10 μM, SMPs. The method in brief:
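Complex I from bovine heart sub-mitochondrial particles, prepared at 4 °C from isolated mitochondria and cleared at 16,000g. In a 96-well plate, SMPs were mixed with 10 μM test compound or positive control (rotenone, antimycin A or KCN). The reaction was started by injecting 200 μM NADH. NADH oxidation was followed at 340 nm for 8 min.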

Data set [3] addresses Msmeg CIII2CIV2 (Mycolicibacterium smegmatis, UniProt A0R052+I7GD61). The data set is described as follows: Oxygen consumption assay with purified CIII2CIV2. It is filed as biochemical, Mycobacterium smegmatis.
Data set [4] deals with Mtb H37Rv. The settings on record: reported value; cited from earlier work.
The target of data set [5] is bovine mitochondrial cytochrome bc1 (complex III) (Bos taurus, UniProt P00157). The data set is described as follows: Oxygen consumption assay with bovine heart sub-mitochondrial particles. Type of data set: biochemical.
Data set [6] addresses T1, mitochondrial CIII2 (cytochrome bc1) (Candida albicans, UniProt P0C8L0).
T1 sequence (P0C8L0 1-387): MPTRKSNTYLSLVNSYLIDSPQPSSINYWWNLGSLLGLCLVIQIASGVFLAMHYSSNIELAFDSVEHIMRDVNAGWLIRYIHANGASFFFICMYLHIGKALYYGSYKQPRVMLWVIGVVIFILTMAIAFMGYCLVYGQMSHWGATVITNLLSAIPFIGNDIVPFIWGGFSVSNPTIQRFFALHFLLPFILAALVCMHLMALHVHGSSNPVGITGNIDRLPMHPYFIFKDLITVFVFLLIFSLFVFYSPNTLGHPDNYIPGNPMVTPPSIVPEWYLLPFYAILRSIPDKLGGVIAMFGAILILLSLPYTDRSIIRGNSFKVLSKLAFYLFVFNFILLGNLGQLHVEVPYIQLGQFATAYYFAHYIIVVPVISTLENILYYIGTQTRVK
The data set is described as follows: C. albicans complex III activity assay. As to conditions: 10 and 1 μM. Type of data set: biochemical.

The test system of data set [7] is viable mycobacteria in the sputum. The settings on record: phase 2a multiple-dose trial; cited from earlier work.

Sequence of mitochondrial complex I (P03887 whole entry): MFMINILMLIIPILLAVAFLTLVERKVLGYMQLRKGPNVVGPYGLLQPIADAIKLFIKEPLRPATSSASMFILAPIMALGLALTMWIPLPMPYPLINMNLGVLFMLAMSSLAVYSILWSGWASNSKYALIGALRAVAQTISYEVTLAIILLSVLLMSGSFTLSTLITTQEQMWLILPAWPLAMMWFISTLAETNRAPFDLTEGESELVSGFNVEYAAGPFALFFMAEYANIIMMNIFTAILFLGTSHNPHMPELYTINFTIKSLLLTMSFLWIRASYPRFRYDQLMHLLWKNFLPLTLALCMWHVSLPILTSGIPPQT
Sequence of mitochondrial complex I (P42026 38-216): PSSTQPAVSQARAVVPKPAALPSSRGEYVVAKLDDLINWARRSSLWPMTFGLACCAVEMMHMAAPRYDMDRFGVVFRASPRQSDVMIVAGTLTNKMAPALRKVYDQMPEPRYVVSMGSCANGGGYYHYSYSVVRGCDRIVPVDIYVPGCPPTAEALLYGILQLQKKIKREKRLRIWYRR
Sequence of mitochondrial complex I (P17694 34-463): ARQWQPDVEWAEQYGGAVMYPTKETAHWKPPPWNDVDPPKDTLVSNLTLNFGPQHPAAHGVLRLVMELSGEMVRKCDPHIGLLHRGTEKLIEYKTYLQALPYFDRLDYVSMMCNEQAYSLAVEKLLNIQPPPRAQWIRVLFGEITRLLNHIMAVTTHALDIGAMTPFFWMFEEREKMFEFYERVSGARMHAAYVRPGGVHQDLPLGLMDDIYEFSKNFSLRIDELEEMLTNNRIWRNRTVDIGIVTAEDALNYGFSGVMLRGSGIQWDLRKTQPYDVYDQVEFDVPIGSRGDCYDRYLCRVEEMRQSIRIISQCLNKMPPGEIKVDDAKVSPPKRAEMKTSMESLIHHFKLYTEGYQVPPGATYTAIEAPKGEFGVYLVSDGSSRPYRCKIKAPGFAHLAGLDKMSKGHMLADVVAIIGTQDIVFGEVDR

In general, half-life refers to the time in which the quantity being followed falls by half. By IC50 is commonly meant the concentration needed to halve the response being measured. A high value points to weaker potency in that assay. As a reminder, the MIC50 is an inhibitory concentration at the 50% level, which refers to growth in some studies and to a panel of isolates in others. One may read the inhibition as the change of the read-out against control, counted positive when it falls. Take `CCc1nc2ccc(Cl)cn2c1C(=O)NCc1ccc(N2CCC(c3ccc(OC(F)(F)F)cc3)CC2)cc1` [Compound Q203]: the half-life in data set [1] is 13.38 ± 9.4704 days. For the same compound, the “inhibition of / binding to mitochondrial complex I” value in data set [2] was “do not inhibit”. Besides, the IC50 in data set [3] came to 99 ± 32 nM. Also, in data set [4], the MIC50 is 2.7 nM (≈ 1.5 ng/mL). Besides, in data set [5], the “activity against bovine mitochondrial cytochrome bc1” value was “did not show activity”. Also, the “inhibition in SMPs” value in data set [5] (1 μM) is listed as “no inhibition was detected”; in data set [5] (10 μM), “some inhibition”. Moreover, the inhibition at 10 µM in data set [5] (read-out: inhibition of complex III in SMPs) is 80%. Moreover, in data set [6], the “inhibition of purified C. albicans CIII2” value was “No inhibition was observed”. In addition, the “early bactericidal activity” value in data set [7] was “dose-dependent reduction in the load of viable mycobacteria in the sputum”.
